Measurements: ChEMBL document CHEMBL3352255, “Tailor-made fluorescent trilobolide to study its biological relevance” (J Med Chem, 2014)
Active and inactive are the calls of the source. No cut-off for these calls is given here.

How the values were obtained:
[1] = Cytotoxicity against human PC3 cells after 24 hrs by WST-1 assay; assay type: functional, cell-based; conditions: PC-3, 24 h
Procedure, shortened: (§1)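 Dark cytotoxicity (no light exposure) by WST-1 tetrazolium-to-formazan conversion reflecting metabolic activity; compounds tested at concentrations up to 50 μM for 24, 48 or 72 h; IC50 taken as concentration giving 50% inhibition of cell viability.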

[2] = test system: MCF7; assay: Cytotoxicity against human MCF7 cells after 48 hrs by WST-1 assay; assay type: functional, cell-based; conditions: MCF7, 48 h; procedure, shortened: as §1
[3] = Cytotoxicity against human PC3 cells after 72 hrs by WST-1 assay; assay type: functional, cell-based; conditions: PC-3, 72 h; procedure, shortened: as §1
[4] = Cytotoxicity against human MIAPaCa2 cells after 72 hrs by WST-1 assay; assay type: functional, cell-based; conditions: MIA PaCa-2, 72 h; procedure, shortened: as §1
[5] = Cytotoxicity against human PC3 cells after 48 hrs by WST-1 assay; assay type: functional, cell-based; conditions: PC-3, 48 h; procedure, shortened: as §1
[6] = test system: MCF7; assay: Cytotoxicity against human MCF7 cells after 24 hrs by WST-1 assay; assay type: functional, cell-based; conditions: MCF7, 24 h; procedure, shortened: as §1
[7] = Cytotoxicity against rat peritoneal cells assessed as reduction in cell viability at 40 uM after 24 hrs by WST-1 assay
[8] = species: Rattus norvegicus; assay: Induction of LPS-induced NO production in rat peritoneal cells after 24 hrs using DAR-2 probe by fluorescence assay; assay type: functional, cell-based
[9] = Cellular uptake in human MIAPaCa2 cells at 5 uM after 24 hrs by fluorescence microscopy; assay type: ADME, cell-based; conditions: mia paca-2, 24 h
Procedure, shortened: (§2)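 Live-cell fluorescence microscopy of Bodipy-labelled conjugates (green emission), 5 μM, uptake followed at 10, 20, 40 min and 1, 3, 5, 24 h. Cells stained with Bodipy dye alone served as control for dye-driven localization.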

[10] = test system: LNCaP; assay: Cytotoxicity against human LNCAP cells after 24 hrs by WST-1 assay; assay type: functional, cell-based; procedure, shortened: as §1
[11] = test system: HT-29; assay: Cytotoxicity against human HT-29 cells after 72 hrs by WST-1 assay; assay type: functional, cell-based; conditions: HT-29, 72 h; procedure, shortened: as §1
[12] = test system: A549; assay: Cellular uptake in human A549 cells at 5 uM after 24 hrs by fluorescence microscopy; assay type: ADME, cell-based; conditions: a549, 24 h; procedure, shortened: as §2
[13] = Cytotoxicity against rat peritoneal cells assessed as reduction in cell viability at 40 uM after 24 hrs by WST-1 assay; assay type: cell-based
[14] = test system: HT-29; assay: Cytotoxicity against human HT-29 cells after 24 hrs by WST-1 assay; assay type: functional, cell-based; conditions: HT-29, 24 h; procedure, shortened: as §1
[15] = test system: C2C12; assay: Cytotoxicity against mouse C2C12 cells after 72 hrs by WST-1 assay; assay type: functional, cell-based; conditions: C2C12, 72 h; procedure, shortened: as §1
[16] = test system: U2OS; assay: Cellular uptake in human U2OS cells at 5 uM after 24 hrs by fluorescence microscopy; assay type: ADME, cell-based; procedure, shortened: as §2
[17] = Cytotoxicity against human MIAPaCa2 cells after 48 hrs by WST-1 assay; assay type: functional, cell-based; conditions: MIA PaCa-2, 48 h; procedure, shortened: as §1
[18] = test system: LNCaP; assay: Cytotoxicity against human LNCAP cells after 48 hrs by WST-1 assay; assay type: functional, cell-based; procedure, shortened: as §1
[19] = test system: C2C12; assay: Cytotoxicity against mouse C2C12 cells after 48 hrs by WST-1 assay; assay type: functional, cell-based; conditions: C2C12, 48 h; procedure, shortened: as §1
[20] = test system: C2C12; assay: Cellular uptake in mouse C2C12 cells at 5 uM after 24 hrs by fluorescence microscopy; assay type: ADME, cell-based; conditions: c2c12, 24 h; procedure, shortened: as §2
[21] = Cellular uptake in human PC3 cells at 5 uM after 24 hrs by fluorescence microscopy; assay type: ADME, cell-based; conditions: pc-3, 24 h; procedure, shortened: as §2
[22] = test system: LNCaP; assay: Cellular uptake in human LNCAP cells at 5 uM after 24 hrs by fluorescence microscopy; assay type: ADME, cell-based; procedure, shortened: as §2
[23] = test system: U2OS; assay: Cytotoxicity against human U2OS cells after 72 hrs by WST-1 assay; assay type: functional, cell-based; procedure, shortened: as §1
[24] = test system: HeLa; assay: Cellular uptake in human HeLa cells at 5 uM after 24 hrs by fluorescence microscopy; assay type: ADME, cell-based; procedure, shortened: as §2
[25] = Cellular uptake in HEK293T cells at 5 uM after 24 hrs by fluorescence microscopy; assay type: ADME, cell-based; conditions: human, hek-293t; procedure, shortened: as §2
[26] = test system: MCF7; assay: Cellular uptake in human MCF7 cells at 5 uM after 24 hrs by fluorescence microscopy; assay type: ADME, cell-based; conditions: mcf7, 24 h
[27] = test system: U2OS; assay: Cytotoxicity against human U2OS cells after 24 hrs by WST-1 assay; assay type: functional, cell-based; procedure, shortened: as §1
[28] = test system: U2OS; assay: Cytotoxicity against human U2OS cells after 48 hrs by WST-1 assay; assay type: functional, cell-based; procedure, shortened: as §1
[29] = Cytotoxicity against human MIAPaCa2 cells after 24 hrs by WST-1 assay; assay type: functional, cell-based; conditions: MIA PaCa-2, 24 h; procedure, shortened: as §1
[30] = test system: LNCaP; assay: Cytotoxicity against human LNCAP cells after 72 hrs by WST-1 assay; assay type: functional, cell-based; procedure, shortened: as §1
[31] = test system: MCF7; assay: Cytotoxicity against human MCF7 cells after 72 hrs by WST-1 assay; assay type: functional, cell-based; conditions: MCF7, 72 h; procedure, shortened: as §1
[32] = test system: C2C12; assay: Cytotoxicity against mouse C2C12 cells after 24 hrs by WST-1 assay; assay type: functional, cell-based; conditions: C2C12, 24 h; procedure, shortened: as §1
[33] = test system: HT-29; assay: Cytotoxicity against human HT-29 cells after 48 hrs by WST-1 assay; assay type: functional, cell-based; conditions: HT-29, 48 h; procedure, shortened: as §1
[34] = species: Rattus norvegicus; assay: Induction of TNFalpha production in rat peritoneal cells at 0.01 to 40 uM after 24 hrs by ELISA; assay type: functional, cell-based

Compound	IC50 [1]	IC50 [2]	IC50 [3]	IC50 [4]	IC50 [5]	IC50 [6]	Activity [8]	IC50 [10]	IC50 [11]	IC50 [14]	IC50 [15]	IC50 [17]	IC50 [18]	IC50 [19]	IC50 [23]	IC50 [27]	IC50 [28]	IC50 [29]	IC50 [30]	IC50 [31]	further results
C/C=C(/C)C(=O)O[C@@H]1C[C@H]2C(=C1C)[C@@H]1OC(=O)[C@@](C)(O)[C@@]1(O)[C@@H](OC(=O)CCOCCOCCOCCOCCOCCOCCOCCOCCOCCOCCn1cc(COc3ccc(C4=C5C=CC=[N+]5[B-](F)(F)n5cccc54)cc3)nn1)C[C@]2(C)OC(C)=O	> 50 µM	48 µM	> 50 µM	41.1 µM	> 50 µM	> 50 µM	Dose-dependent effect	> 50 µM	> 50 µM	> 50 µM	> 50 µM	50 µM	> 50 µM	> 50 µM	> 50 µM	> 50 µM	> 50 µM	> 50 µM	> 50 µM	47.3 µM	Activity [7]: Non-toxic; Drug uptake [9]: Not Active; Drug uptake [12]: Not Active; Activity [13]: Non-toxic; Drug uptake [16]: Not Active; Drug uptake [20]: Not Active; Drug uptake [21]: Not Active; Drug uptake [22]: Not Active; Drug uptake [24]: Not Active; Drug uptake [25]: Not Active; Drug uptake [26]: Not Active; IC50 [32]: > 50 µM; IC50 [33]: > 50 µM
F[B-]1(F)n2cccc2C=C2C=CC=[N+]21	1.5 µM	> 50 µM	5.6 µM	> 50 µM	3.1 µM	> 50 µM	inactive	> 50 µM	> 50 µM	> 50 µM	> 50 µM	> 50 µM	> 50 µM	> 50 µM	> 50 µM	> 50 µM	> 50 µM	> 50 µM	> 50 µM	> 50 µM	Activity [34]: inactive; IC50 [32]: > 50 µM; IC50 [33]: > 50 µM
